Experimental data: PMC4495880 (Biochemical pharmacology, 2010)
Read-outs that look alike come from different tables or passages of the source.

Legend:
[1] = Protease inhibitors blocking BNP inactivation by human kidney membranes; format: biochemical; details: for effect on BNP inactivation: human membranes, data not shown; for effect of inhibitor on inactivation of rat BNP1-32 by human kidney membranes: 45 min, N = 8
[2] = Protease inhibitors blocking BNP inactivation by rat kidney membranes; format: biochemical; details: 40 μg rat kidney membranes, 45 min; cGMP bioassay; N = 8
[3] = cited from earlier work
[4] = Proteolysis bioassay: inactivation of BNP by human kidney membranes; format: in vitro ADME; details: 40 μg human kidney membranes, 45 min, 37°C; cGMP bioassay; mean, N = 8
Procedure, shortened: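 Rat BNP_1-32 incubated 45 min at 37°C with 40 μg crude human kidney membranes (diluted to 2 mg/ml in 50 mM Tris-HCl pH 7.5, 20% glycerol, 50 mM NaF). Stopped with 0.5 N perchloric acid, boiled 10 min, neutralised. Residual activity was read as cGMP (RIA) in serum-starved HEK293 cells expressing rat (1 min) or human (3 min) GC-A, with 1 mM IBMX. Remaining peptide was fitted to an untreated-peptide standard curve and expressed as % of peptide-only. Mean ± SEM, N = 8.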

[5] = Proteolysis bioassay: inactivation of BNP by rat kidney membranes; format: in vitro ADME; details: 40 μg rat kidney membranes, 45 min, 37°C; cGMP bioassay; mean, N = 4
Procedure, shortened: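 Human BNP_1-32 exposed to 40 μg crude rat kidney membranes (Tris-HCl pH 7.5/glycerol/NaF buffer, 2 mg/ml) for 45 min at 37°C. Perchloric acid stop, 10 min boil, NaOH neutralisation. Aliquot in DMEM, 25 mM HEPES pH 7.4, 1 mM IBMX applied to HEK293 cells stably expressing GC-A (rat receptor 1 min, human 3 min). cGMP by radioimmunoassay; peptide left derived from standard curve, % of starting peptide-only value. Mean ± SEM, N = 4.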

[6] = tested on: recombinant human meprin A and NEP; format: in vitro ADME
[7] = 40 μg human kidney membranes, 37°C, cGMP bioassay

O=S(=O)(F)Cc1ccccc1 [PMSF]
effect on BNP inactivation [1]: neither had an effect

CC(=O)N[C@@H](CC(C)C)C(=O)N[C@@H](CC(C)C)C(=O)N[C@H](C=O)CCCNC(=N)N [leupeptin]
effect of inhibitor on inactivation of rat BNP1-32 by rat kidney membranes [2]: had no effect | effect of inhibitor on inactivation of human BNP1-32 by human kidney membranes ([1]; 40 μg human kidney membranes, 20 min, 37°C, cGMP bioassay): completely blocked activity losses | effect of inhibitor on inactivation of rat BNP1-32 by human kidney membranes [1, 7]: blocked a portion of the activity loss

CC(C)C[C@H](NP(=O)(O)O[C@@H]1O[C@@H](C)[C@H](O)[C@@H](O)[C@H]1O)C(=O)N[C@@H](Cc1c[nH]c2ccccc12)C(=O)O [phosphoramidon]
effect of inhibitor on inactivation of rat BNP1-32 by human kidney membranes [1, 7]: blocked a portion of the activity loss

Atrial natriuretic peptide [ANP]
half-life [3]: ~ 2 min

CNP: natriuretic peptide, best substrate for NEP
half-life ([3]; in vivo): ~ 2 min

Rat B-type natriuretic peptide 1–32 (SQDSAFRIQERLRNSKMAHSSSCFGQKIDRIG; Brain natriuretic peptide 45; UniProt P13205 77-108, looked up, fragment) [rat BNP1-32]
bioactivity lost [4]: More than 75%

aprotinin
effect on BNP inactivation [1]: neither had an effect

human B-type natriuretic peptide [human BNP1-32]
half-life [3]: ~ 20 min | initial bioactivity lost [5]: 48% | additional loss of activity on longer incubation with purified enzymes [6]: did not result in any additional loss | additional loss of activity on sequential addition of the enzymes [6]: did not result in any additional loss
